Measured values reported in ChEMBL document CHEMBL1240327, “Small molecules enhance autophagy and reduce toxicity in Huntington's disease models” (Nat Chem Biol, 2007).
Calls of active or inactive are those of the source. No cut-off for these calls is given here.

Legend:
PC-12 [1] = experiment: Enhancement of autophagy in rat PC12 cells assessed as decrease in alpha-synuclein A53T mutant level at 43 uM by immunoblotting; assay type: functional, cell-based
Outline: (§1)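 Stable PC12 line with doxycycline-inducible HA-tagged A53T α-synuclein; induced with 1 μg/ml doxycycline for 48 h, then doxycycline removed. Compounds added during the 24 h switch-off period, from 5 mg ml⁻¹ DMSO stock diluted 1:20000, 1:4000 or 1:400. HA immunoblot, densitometry relative to actin; control set to 100 %; three independent experiments, factorial ANOVA.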

[2] = Cytotoxicity against african green monkey COS7 cells at 47 uM after 24 hrs by FACS analysis; assay type: cell-based; details: chlorocebus aethiops, cos-7, 24 h
[3] = molecular target: Huntingtin (Homo sapiens) (UniProt P42858); experiment: Inhibition of EGFP-tagged huntingtin aggregation expressed in african green monkey COS7 cells at 47 uM after 48 hrs by […]; assay type: cell-based; details: COS-7
[4] = molecular target: Huntingtin (Homo sapiens) (UniProt P42858); experiment: Inhibition of EGFP-tagged huntingtin expressed in african green monkey COS7 cells assessed as protection against protein-induced cell death at 47 uM after 48 hrs by Western blot analysis; assay type: cell-based; details: COS-7
[5] = molecular target: Huntingtin (Mus musculus) (UniProt P42859); experiment: Inhibition of EGFP-tagged huntingtin aggregation in MEF harboring Atg5 gene at 47 uM after 48 hrs by Western blot analysis
[6] = molecular target: Huntingtin (Mus musculus) (UniProt P42859); experiment: Inhibition of EGFP-tagged huntingtin aggregation in Atg5-deficient MEF at 47 uM after 48 hrs by Western blot analysis
HeLa [7] = experiment: Induction of autophagy in human HeLa cells harboring MAP1LC3 gene at 47 uM after 24 hrs by DAPI staining-based fluorescence microscopy; assay type: functional, cell-based
Outline: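 Stable EGFP-LC3 HeLa cells treated 24 h. EGFP-positive autophagic vesicles were imaged by confocal microscopy with DAPI nuclear counterstain.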

HeLa [8] = experiment: Increase in MAP1LC3 level in bafilomycin A1-treated human HeLa cells at 47 uM treated fro 24 hrs before bafilomycin A1 challenge by immunoblotting analysis; assay type: functional, cell-based
Outline: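 HeLa cells stably expressing EGFP-LC3 were pretreated with compound for 24 h, then given 200 nM bafilomycin A1 for 4 h. EGFP-LC3-II was measured by anti-EGFP immunoblot with densitometry relative to actin, from three independent experiments.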

Drosophila melanogaster [9] = experiment: Neuroprotective activity in Drosophila melanogaster Huntington's disease model harboring huntington protein mutant assessed as protection against neurodegeneration at 100 uM; assay type: functional, organism-based
Drosophila melanogaster [10] = experiment: Toxicity against Drosophila melanogaster Huntington's disease model at 100 uM; assay type: organism-based; details: in vivo
[11] = molecular target: Serine/threonine-protein kinase mTOR (Homo sapiens) (UniProt P42345); experiment: Inhibition of mTOR phosphorylation expressed in african green monkey COS7 cells at 47 uM by Western blot analysis; assay type: cell-based; details: COS-7
COS-7 [12] = experiment: Effect on ATg6 level in african green monkey COS7 cells at 47 uM after 24 hrs by immunoblotting; assay type: functional, cell-based; details: Chlorocebus aethiops
COS-7 [13] = experiment: Effect on ATg5 level in african green monkey COS7 cells at 47 uM after 24 hrs by immunoblotting; assay type: functional, cell-based; details: Chlorocebus aethiops
COS-7 [14] = experiment: Effect on ATg7 level in african green monkey COS7 cells at 47 uM after 24 hrs by immunoblotting; assay type: functional, cell-based; details: Chlorocebus aethiops
COS-7 [15] = experiment: Effect on ATg12 level in african green monkey COS7 cells at 47 uM after 24 hrs by immunoblotting; assay type: functional, cell-based; details: Chlorocebus aethiops
COS-7 [16] = experiment: Increase in conjugated Atg12-Atg5 level in african green monkey COS7 cells at 47 uM after 24 hrs by immunoblotting; assay type: functional, cell-based; details: Chlorocebus aethiops
HeLa [17] = experiment: Inhibition of proteasome activity in human HeLa cells assessed as induction of ubiquitinG76V-EGFP reporter level at 47 uM after 24 hrs by immunoblotting
PC-12 [18] = experiment: Enhancement of rapamycin-induced clearance of alpha-synuclein A53T mutant protein in rat PC12 cells at 140 uM after 8 hrs by immunoblotting; assay type: functional, cell-based
Outline: (§2)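 Inducible PC12 A53T α-synuclein line (1 μg/ml doxycycline, 48 h, then switched off). Compound given alone or with 0.2 μM rapamycin over an 8 h switch-off period. Read-out is anti-HA immunoblot with densitometry relative to actin, n=3, control as 100 %.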

PC-12 [19] = experiment: Enhancement of rapamycin-induced clearance of alpha-synuclein A53T mutant protein in rat PC12 cells at 43 uM after 8 hrs by immunoblotting; assay type: functional, cell-based; outline: as §2
[20] = molecular target: Huntingtin (Homo sapiens) (UniProt P42858); experiment: Inhibition of EGFP-tagged huntingtin aggregation expressed in african green monkey COS7 cells at 140 uM after 24 hrs by […] in presence of 0.2 uM rapamycin; assay type: cell-based; details: COS-7
Saccharomyces cerevisiae [21] = experiment: Enhancement of 20 nM rapamycin-mediated cytostatic effect in yeast BY4742 after 48 to 96 hrs; assay type: functional, organism-based
Saccharomyces cerevisiae [22] = experiment: Enhancement of rapamycin-mediated cytostatic effect in yeast RM11-1a after 48 to 96 hrs; assay type: functional
Saccharomyces bayanus [23] = experiment: Enhancement of rapamycin-mediated cytostatic effect in Saccharomyces bayanus after 48 to 96 hrs; assay type: functional
Saccharomyces mikatae [24] = experiment: Enhancement of rapamycin-mediated cytostatic effect in Saccharomyces mikatae after 48 to 96 hrs; assay type: functional
Saccharomyces paradoxus [25] = experiment: Enhancement of rapamycin-mediated cytostatic effect in Saccharomyces paradoxus after 48 to 96 hrs; assay type: functional
Saccharomyces cerevisiae [26] = experiment: Enhancement of anisomycin-mediated cytostatic effect in yeast BY4742 after 48 to 96 hrs; assay type: functional, organism-based
Saccharomyces cerevisiae [27] = experiment: Enhancement of CHX-mediated cytostatic effect in yeast BY4742 after 48 to 96 hrs; assay type: functional, organism-based
Saccharomyces cerevisiae [28] = experiment: Enhancement of nocodazole-mediated cytostatic effect in yeast BY4742 after 48 to 96 hrs; assay type: functional, organism-based
Saccharomyces cerevisiae [29] = experiment: Enhancement of tunicamycin-mediated cytostatic effect in yeast BY4742 after 48 to 96 hrs; assay type: functional, organism-based
PC-12 [30] = experiment: Enhancement of autophagy in rat PC12 cells assessed as decrease in alpha-synuclein A53T mutant level at 5 mg/ml by densitometry; assay type: functional, cell-based; outline: as §1
Saccharomyces cerevisiae [31] = experiment: Enhancement of menadione-mediated cytostatic effect in yeast BY4742 after 48 to 96 hrs; assay type: functional, organism-based
PC-12 [32] = experiment: Enhancement of autophagy in rat PC12 cells assessed as decrease in alpha-synuclein A53T mutant level at 47 uM by immunoblotting; assay type: functional, cell-based; outline: as §1
PC-12 [33] = experiment: Enhancement of rapamycin-induced clearance of alpha-synuclein A53T mutant protein in rat PC12 cells at 47 uM after 8 hrs by immunoblotting; assay type: functional, cell-based; outline: as §2
[34] = molecular target: Huntingtin (Homo sapiens) (UniProt P42858); experiment: Inhibition of EGFP-tagged huntingtin aggregation expressed in african green monkey COS7 cells at 47 uM after 24 hrs by […] in presence of 0.2 uM rapamycin; assay type: cell-based; details: COS-7
Saccharomyces cerevisiae [35] = experiment: Inhibition of 50 nM rapamycin-mediated cytostatic effect in yeast BY4742 after 48 to 96 hrs; assay type: functional, organism-based
Saccharomyces cerevisiae [36] = experiment: Inhibition of rapamycin-mediated cytostatic effect in yeast RM11-1a after 48 to 96 hrs; assay type: functional
Saccharomyces bayanus [37] = experiment: Inhibition of rapamycin-mediated cytostatic effect in Saccharomyces bayanus after 48 to 96 hrs; assay type: functional
Saccharomyces mikatae [38] = experiment: Inhibition of rapamycin-mediated cytostatic effect in Saccharomyces mikatae after 48 to 96 hrs; assay type: functional
Saccharomyces paradoxus [39] = experiment: Inhibition of rapamycin-mediated cytostatic effect in Saccharomyces paradoxus after 48 to 96 hrs; assay type: functional

Sequence of Huntingtin (Mus musculus) (P42859 whole entry): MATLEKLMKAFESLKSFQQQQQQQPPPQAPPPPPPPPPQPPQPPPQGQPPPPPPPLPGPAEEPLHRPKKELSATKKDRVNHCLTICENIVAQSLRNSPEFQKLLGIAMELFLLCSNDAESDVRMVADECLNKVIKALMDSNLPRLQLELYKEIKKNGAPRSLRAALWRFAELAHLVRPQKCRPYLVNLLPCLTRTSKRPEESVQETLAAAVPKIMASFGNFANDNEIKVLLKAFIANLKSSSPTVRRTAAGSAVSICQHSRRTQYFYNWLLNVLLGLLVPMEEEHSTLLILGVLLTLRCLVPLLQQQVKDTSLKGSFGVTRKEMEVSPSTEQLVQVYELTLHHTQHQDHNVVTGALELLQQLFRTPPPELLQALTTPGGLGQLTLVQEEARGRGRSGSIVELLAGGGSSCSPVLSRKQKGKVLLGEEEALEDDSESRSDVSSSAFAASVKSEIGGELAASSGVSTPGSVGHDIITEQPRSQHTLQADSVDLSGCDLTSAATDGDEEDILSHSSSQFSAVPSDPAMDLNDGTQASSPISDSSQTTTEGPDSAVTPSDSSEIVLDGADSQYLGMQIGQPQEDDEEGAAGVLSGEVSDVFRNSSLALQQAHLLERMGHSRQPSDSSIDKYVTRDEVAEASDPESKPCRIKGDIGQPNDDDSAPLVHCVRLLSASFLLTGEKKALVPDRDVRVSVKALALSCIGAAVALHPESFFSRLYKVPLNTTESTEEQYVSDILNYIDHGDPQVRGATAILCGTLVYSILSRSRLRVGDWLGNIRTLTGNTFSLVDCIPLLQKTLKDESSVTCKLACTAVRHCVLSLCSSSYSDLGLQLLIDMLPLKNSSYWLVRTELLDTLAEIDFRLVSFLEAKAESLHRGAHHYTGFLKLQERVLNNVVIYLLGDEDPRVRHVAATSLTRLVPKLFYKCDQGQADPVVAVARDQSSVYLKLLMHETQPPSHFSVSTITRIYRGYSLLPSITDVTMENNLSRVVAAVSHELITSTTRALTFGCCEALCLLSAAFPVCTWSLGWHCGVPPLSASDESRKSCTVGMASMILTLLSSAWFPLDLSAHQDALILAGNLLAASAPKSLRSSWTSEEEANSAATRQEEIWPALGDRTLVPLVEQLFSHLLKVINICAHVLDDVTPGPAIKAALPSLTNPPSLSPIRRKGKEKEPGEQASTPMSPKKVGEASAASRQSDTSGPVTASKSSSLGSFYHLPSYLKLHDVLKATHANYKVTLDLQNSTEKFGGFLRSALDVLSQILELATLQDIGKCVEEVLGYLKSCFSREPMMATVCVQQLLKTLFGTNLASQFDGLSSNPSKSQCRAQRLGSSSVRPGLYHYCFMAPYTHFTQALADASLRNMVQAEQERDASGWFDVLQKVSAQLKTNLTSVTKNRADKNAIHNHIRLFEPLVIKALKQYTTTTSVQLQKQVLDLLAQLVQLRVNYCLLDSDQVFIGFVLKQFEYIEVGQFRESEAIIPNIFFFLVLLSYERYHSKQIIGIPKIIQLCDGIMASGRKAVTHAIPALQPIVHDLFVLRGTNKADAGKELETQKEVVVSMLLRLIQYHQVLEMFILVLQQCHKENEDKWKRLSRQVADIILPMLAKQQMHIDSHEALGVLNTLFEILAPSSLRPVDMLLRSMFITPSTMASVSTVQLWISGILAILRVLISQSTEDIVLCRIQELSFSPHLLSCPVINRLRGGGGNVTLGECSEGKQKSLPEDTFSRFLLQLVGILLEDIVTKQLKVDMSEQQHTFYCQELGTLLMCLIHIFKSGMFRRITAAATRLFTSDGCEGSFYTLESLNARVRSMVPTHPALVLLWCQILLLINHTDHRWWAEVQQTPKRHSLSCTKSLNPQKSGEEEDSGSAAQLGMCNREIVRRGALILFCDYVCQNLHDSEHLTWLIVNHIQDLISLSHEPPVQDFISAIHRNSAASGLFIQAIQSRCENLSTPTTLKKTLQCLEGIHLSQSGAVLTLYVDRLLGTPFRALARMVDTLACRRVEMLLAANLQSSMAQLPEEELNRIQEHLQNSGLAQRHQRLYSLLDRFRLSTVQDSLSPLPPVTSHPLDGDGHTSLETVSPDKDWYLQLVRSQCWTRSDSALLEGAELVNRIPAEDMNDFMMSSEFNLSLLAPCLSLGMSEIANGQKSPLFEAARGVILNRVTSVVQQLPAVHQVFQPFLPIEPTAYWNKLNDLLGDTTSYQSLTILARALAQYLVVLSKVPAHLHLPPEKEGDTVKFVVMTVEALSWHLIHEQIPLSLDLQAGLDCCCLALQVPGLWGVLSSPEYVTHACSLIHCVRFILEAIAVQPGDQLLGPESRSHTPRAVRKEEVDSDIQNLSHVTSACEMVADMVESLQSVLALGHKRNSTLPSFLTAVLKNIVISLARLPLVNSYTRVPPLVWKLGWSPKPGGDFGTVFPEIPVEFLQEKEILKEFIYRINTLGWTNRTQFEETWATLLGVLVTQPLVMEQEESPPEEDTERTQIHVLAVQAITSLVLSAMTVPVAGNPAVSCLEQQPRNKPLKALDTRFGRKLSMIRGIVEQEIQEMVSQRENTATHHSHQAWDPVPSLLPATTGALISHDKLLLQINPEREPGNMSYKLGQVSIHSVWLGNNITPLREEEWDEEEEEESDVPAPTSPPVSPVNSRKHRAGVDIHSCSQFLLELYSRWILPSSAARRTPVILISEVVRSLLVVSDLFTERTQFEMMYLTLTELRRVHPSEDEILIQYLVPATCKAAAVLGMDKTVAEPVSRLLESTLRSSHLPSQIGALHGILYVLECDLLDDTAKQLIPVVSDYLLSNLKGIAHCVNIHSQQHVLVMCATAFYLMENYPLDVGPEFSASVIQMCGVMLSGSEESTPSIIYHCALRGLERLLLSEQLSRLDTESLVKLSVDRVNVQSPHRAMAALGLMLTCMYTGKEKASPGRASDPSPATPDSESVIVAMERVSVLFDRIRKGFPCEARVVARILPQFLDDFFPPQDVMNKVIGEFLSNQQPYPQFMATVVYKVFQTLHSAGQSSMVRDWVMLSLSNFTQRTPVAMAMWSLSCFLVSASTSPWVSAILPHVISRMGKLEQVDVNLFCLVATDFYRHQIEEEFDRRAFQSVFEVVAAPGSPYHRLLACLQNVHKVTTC

inhibition [3]	inhibition [5]	inhibition [6]	inhibition [11]	inhibition (HeLa [17])	EC50 (Saccharomyces cerevisiae [21]) [µM]	SMILES	Activity (PC-12 [1])	Activity [2]	inhibition [4]	Activity (HeLa [7])	Activity (HeLa [8])	Activity (Drosophila melanogaster [9])	Activity (Drosophila melanogaster [10])	Activity (COS-7 [12])	Activity (COS-7 [13])	Activity (COS-7 [14])	Activity (COS-7 [15])	Activity (COS-7 [16])	Activity (Saccharomyces cerevisiae [22])	Activity (Saccharomyces bayanus [23])	further results
Active	inactive	inactive	inactive	inactive	4.9	Nn1cnc2c(c1=O)C1(CCCC1)Cc1ccccc1-2	Active	Non-toxic	Active	Active	Active	Active	Non-toxic	inactive	inactive	inactive	inactive	inactive	Active	Active	Activity (PC-12 [18]): Active; Activity (PC-12 [19]): Active; inhibition [20]: Active; Activity (Saccharomyces mikatae [24]): Active; Activity (Saccharomyces paradoxus [25]): Active; Activity (Saccharomyces cerevisiae [26]): Active; Activity (Saccharomyces cerevisiae [27]): Active; Activity (Saccharomyces cerevisiae [28]): Active; Activity (Saccharomyces cerevisiae [29]): Active; Activity (PC-12 [30]): Active; Activity (Saccharomyces cerevisiae [31]): Active; Activity (PC-12 [32]): Active
Active	inactive	inactive	inactive	inactive	> 50	C=CCNc1ncnc2ccc(Br)cc12	Active	Non-toxic	Active	Active	Active	Active	Non-toxic	inactive	inactive	inactive	inactive	inactive	Active	Active	Activity (PC-12 [33]): Active; inhibition [34]: Active; Activity (Saccharomyces mikatae [24]): Active; Activity (Saccharomyces paradoxus [25]): Active; Activity (PC-12 [30]): Active; Activity (PC-12 [32]): Active
						S=C(S)OC1CC2CC1C1CCCC21 (stereo not drawn)															EC50 (Saccharomyces cerevisiae [35]): 0.412 µM; inhibition (Saccharomyces cerevisiae [36]): Active; inhibition (Saccharomyces bayanus [37]): Active; inhibition (Saccharomyces mikatae [38]): Active; inhibition (Saccharomyces paradoxus [39]): Active
